Assay outcomes as filed in PubChem.
EWS-Fli block: EWS/Fli transcriptional activity inhibition. A673 NR0B1-luciferase reporter, viability-normalised. inhibition, % at 12.6 µM. actives 0.67% (n = 350,000). AID 651661;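 active = mean inhibition of at least 50% after viability correction, with every replicate also passing that limit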;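 note: firefly luciferase signal divided by Alamar Blue viability fluorescence both relative to DMSO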
AF4-AF9 inh: MLL-AF4/AF9 protein interaction inhibition; P42568; AlphaScreen, biotin-AF4 peptide binding to FLAG-AF9; inhibition, % at 10 µM; actives 0.47% (n = 350,000); AID 651704;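 active = every replicate reaching a set inhibition limit, whatever the replicate mean, cut at about 25% in these data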;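 note: 0% = plate neutral control median and 100% = total signal loss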
Target sequence (P42568 whole entry, looked up): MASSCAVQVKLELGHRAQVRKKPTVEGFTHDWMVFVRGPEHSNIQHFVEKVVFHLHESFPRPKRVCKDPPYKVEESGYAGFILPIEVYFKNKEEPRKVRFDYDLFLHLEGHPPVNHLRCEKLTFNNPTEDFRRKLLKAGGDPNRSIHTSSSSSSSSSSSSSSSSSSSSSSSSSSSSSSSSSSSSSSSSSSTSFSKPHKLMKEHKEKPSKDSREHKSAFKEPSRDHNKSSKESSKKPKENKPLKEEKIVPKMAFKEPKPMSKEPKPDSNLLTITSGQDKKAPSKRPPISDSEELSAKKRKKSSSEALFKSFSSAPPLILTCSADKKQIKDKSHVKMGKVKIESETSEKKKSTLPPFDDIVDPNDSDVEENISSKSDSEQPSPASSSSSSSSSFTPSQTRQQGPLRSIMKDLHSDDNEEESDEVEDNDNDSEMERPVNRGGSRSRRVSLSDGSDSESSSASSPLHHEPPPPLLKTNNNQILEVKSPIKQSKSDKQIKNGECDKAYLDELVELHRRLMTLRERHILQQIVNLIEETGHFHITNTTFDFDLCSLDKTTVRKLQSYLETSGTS
FN deposit inh: fibronectin deposition inhibition. AH1F fibroblasts, Alexa488-fibronectin deposition fluorescence, overnight. inhibition, % at 12.6 µM. actives 0.086% (n = 350,000). AID 743247;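 active = mean inhibition across replicates of 30% or more, regardless of how many single replicates reach that level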;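 note: positive control wells lacked labelled fibronectin entirely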
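Material: AH1F fibroblast monolayer depositing Alexa488-labelled fibronectin into matrix | Input: 10000 AH1F cells/well | Medium: DMEM plus 2% serum, read in PBS | Reagent: Alexa488-fibronectin, 24 nM final in well | Compound dosing: One dose per compound, pinned | Schedule: 1 h adhesion, overnight exposure | Measured by: Fluorescence at 485 nm excitation, 525 nm emission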
HIV Env fusion: blocks HIV Env-driven cell-cell fusion | HeLa-JRFL Env/CEM21 cell fusion, luciferase | inhibition, % at 12.3 µM | actives 1.1% (n = 360,000) | AID 651610;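 active = mean replicate inhibition score of at least 50 and every replicate individually at or above 50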;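 note: 0% = plate neutral controls and 100% = maraviroc near 300 nM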
Glyco luc inh: blocks N-linked glycosylation in D54 reporter cells | D54 ERlucT glycosylation luciferase reporter, 24 h; percent of 100 nM tunicamycin response | reporter increase, % at 12.5 µM | actives 0.23% (n = 360,000) | AID 588692;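 active = mean luciferase reporter signal, scaled so untreated is 0 and the glycosylation-blocking control 100, at or above a set limit in every replicate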;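 note: luciferase carries N-glycosylation sites so blocking glycosylation raises the light; 0% = median of neutral control wells and 100% = median of 100 nM tunicamycin wells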
PAX8 inh HTS: lowers PAX8-driven luciferase in RMG-I cells; inhibition, % at 12.6 µM; RMG-I TPO-luciferase reporter, SteadyGlo, 24 h; actives 1.2% (n = 360,000); AID 652154;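 active = mean replicate inhibition at least 60% with every replicate also reaching 60%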;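 note: luciferase light reporting Pax8 driven TPO promoter activity; plate controls were median of neutral control wells for no effect and mitoxantrone controls for full effect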
Active calls of the source: *; [ ] = dose if it differs, or a comment. In the library only some 2.5% were active in any assay of this set; here they are far more common.

Screening C=C1C(=O)O[C@@H]2C[C@@H](C)[C@@H]3C4OC4C(=O)[C@@]3(C)[C@@H](O)[C@H]12 (stereo partly specified) returned EWS-Fli block 73*, AF4-AF9 inh -3, FN deposit inh 12, HIV Env fusion -341, Glyco luc inh -11 and PAX8 inh HTS 104*.
`Cc1ccc(N2C(=O)NC(=O)/C(=C\C=C\c3ccco3)C2=O)cc1C` gave EWS-Fli block 72*, AF4-AF9 inh 0, FN deposit inh -8, Glyco luc inh 47* and PAX8 inh HTS 31.
COC(=O)[C@H]1[C@H](CO)[C@H]2Cn3c(ccc(-c4ccc(F)cc4)c3=O)[C@@H]1N2C(C)=O was read as EWS-Fli block 3, AF4-AF9 inh -2 and PAX8 inh HTS -10.
CC(O)C1C=CC=CC(=O)OC2CC3OC4C5OC5(C)C(O)CC4(COC(=O)C(O)C(C)CCO1)C2(C)C31CO1 (stereo unspecified) was read as EWS-Fli block 29, AF4-AF9 inh -3, FN deposit inh 22, HIV Env fusion 70*, Glyco luc inh -18 and PAX8 inh HTS 113*.
CCN1[C@@H]2c3ccc(-c4cccc(C(=O)N(C)C)c4)c(=O)n3C[C@H]1[C@H](CO)[C@H]2C(=O)OC was read as EWS-Fli block -2, AF4-AF9 inh -28 and PAX8 inh HTS -13.
Screening COC(=O)[C@H]1[C@H](CO)[C@H]2Cn3c(ccc(-c4ccccc4)c3=O)[C@@H]1N2C(=O)c1ccccc1F returned EWS-Fli block 0.
`CC(=O)Nc1ccc(C=C2C(=O)NC(=O)NC2=O)cc1` gave EWS-Fli block -7, AF4-AF9 inh -3, HIV Env fusion 63*, Glyco luc inh 3 and PAX8 inh HTS -24.
`CC1CC(C)(O)CC(C(O)CC2CC(=O)NC(=O)C2)C1=O` (stereo unspecified) gave EWS-Fli block 46, AF4-AF9 inh 2, FN deposit inh 10, HIV Env fusion 98*, Glyco luc inh -19 and PAX8 inh HTS 123*.
`CNc1ccc2nc3ccccc3[n+](C)c2c1` gave EWS-Fli block -13, AF4-AF9 inh 9, FN deposit inh 12, HIV Env fusion -6, Glyco luc inh -16 and PAX8 inh HTS 65*.
Screening O=C(O)[C@@H]1[C@@H](CO)[C@@H]2Cn3c(ccc(-c4ccncc4)c3=O)[C@H]1N2C(=O)C1CC1 returned EWS-Fli block 0, HIV Env fusion inconclusive and PAX8 inh HTS 2.
For CCCC/C(C)=C/[C@@H](NP(=O)(c1ccccc1)c1ccccc1)c1ccccc1 the results were EWS-Fli block 8, AF4-AF9 inh -10, FN deposit inh -10, HIV Env fusion 84*, Glyco luc inh -7 and PAX8 inh HTS -7.
`CS(=O)(=O)N1C[C@@H]2C(c3ccc(Br)cc3)[C@H](C1)N2CC1CC1` (stereo partly specified) gave FN deposit inh 3.
`COC(=O)[C@@H]1[C@@H](CO)[C@@H]2Cn3c(ccc(-c4ccccc4F)c3=O)[C@H]1N2C(=O)C1CCC1` gave EWS-Fli block 2 and AF4-AF9 inh 1.
`COC(=O)[C@@H]1[C@@H](CO)[C@@H]2Cn3c(ccc(-c4cccc(OC)c4)c3=O)[C@H]1N2CC1CC1` gave EWS-Fli block 7 and AF4-AF9 inh 1.
For CCOC(=O)[C@]12Cc3cc(OC)ccc3[C@H]1N(C)C(=O)c1cc(OC)ccc12 the results were EWS-Fli block -1, AF4-AF9 inh -2, FN deposit inh -5, HIV Env fusion 9 and PAX8 inh HTS 3.
CCNC(=O)[C@H]1O[C@@H](n2cnc3c(N)ncnc32)[C@H](O)[C@@H]1O was read as EWS-Fli block -2, AF4-AF9 inh -6, FN deposit inh 11, HIV Env fusion -2, Glyco luc inh 3 and PAX8 inh HTS -6.
`C[C@H]1CN([C@@H](C)CO)C(=O)CCCn2cc(nn2)CO[C@H]1CN(C)C(=O)Oc1cccc2ccccc12` gave EWS-Fli block 3, FN deposit inh 9 and PAX8 inh HTS -2.
For CC(C)NS(=O)(=O)c1ccc(OCC(=O)N2CCN(Cc3ccc4c(c3)OCO4)CC2)c(Cl)c1 the results were HIV Env fusion 74* and Glyco luc inh -1.
For CC12CC[C@H]3[C@@H](CCC4(O)C[C@H](O)CCC34/C=N/NC(=O)Cc3ccccc3)C1(O)CCC2C1=CC(=O)OC1 (stereo partly specified) the results were EWS-Fli block -2, AF4-AF9 inh 0, FN deposit inh -11, HIV Env fusion -43, Glyco luc inh 3 and PAX8 inh HTS 6.
CSCCC(c1nnnn1C1CCCC1)N1CCC(n2c(=O)[nH]c3ccccc32)CC1 (stereo unspecified) was read as EWS-Fli block 2, AF4-AF9 inh 8, FN deposit inh -6, HIV Env fusion -27, Glyco luc inh 1 and PAX8 inh HTS 6.
NC(=O)c1c(Br)n(C2OC(CO)C(O)C2O)c2ncnc(N)c12 (stereo unspecified) was read as EWS-Fli block 32, AF4-AF9 inh 0, FN deposit inh 10, HIV Env fusion 71*, Glyco luc inh -13 and PAX8 inh HTS 85*.
Screening CC(N)C(=O)NC1C2C(=C(O)CC(O)C2O)C(=O)OC1(C)C(Cl)Cl (stereo unspecified) returned EWS-Fli block inconclusive, AF4-AF9 inh -6, FN deposit inh 18, HIV Env fusion 99*, Glyco luc inh -19 and PAX8 inh HTS 121*.
`CC1CN1c1cc2c(c3c1ccn3C)C1CCC2C1` (stereo unspecified) gave EWS-Fli block -32, AF4-AF9 inh 40*, FN deposit inh 7, Glyco luc inh -2 and PAX8 inh HTS 42.
Screening N#Cc1cccc(-c2ccc([C@H]3[C@H]4CN(C(=O)Cc5ccncc5)CCCCN4[C@H]3CO)cc2)c1 returned AF4-AF9 inh -2 and PAX8 inh HTS 28.
`C/C=C/c1ccc(C2[C@@H]3CN(C(=O)c4cnccn4)C[C@H]2N3)cc1` (stereo partly specified) gave EWS-Fli block 15, AF4-AF9 inh -5, FN deposit inh 4 and PAX8 inh HTS 9.
For COC(=O)[C@@H]1[C@@H](CO)[C@@H]2Cn3c(ccc(-c4ccccc4)c3=O)[C@H]1N2CC1CCOCC1 the results were EWS-Fli block 4, AF4-AF9 inh 0 and PAX8 inh HTS 11.
Screening COC1CC2C=C(C)C=CC=CC(=O)NC(c3ccccc3)CC=CCCC(O)CC(=O)C2=C1O (stereo unspecified) returned EWS-Fli block 55*, AF4-AF9 inh 0, FN deposit inh 3, HIV Env fusion 92*, Glyco luc inh -19 and PAX8 inh HTS 116*.
For COc1cc2c(c(OC)c1OC)-c1ccc(O)c(=O)cc1C(NC(C)=O)CC2 (stereo unspecified) the results were EWS-Fli block 59*, AF4-AF9 inh -1, FN deposit inh -44, HIV Env fusion -170, Glyco luc inh 13 and PAX8 inh HTS 85*.
For CC(=O)N1C[C@@H]2C(c3ccc(Br)cc3)[C@H](C1)N2CC1CC1 (stereo partly specified) the results were FN deposit inh -11.
